# Experimental data as given in ChEMBL document CHEMBL1137462, “Indoloxypropanolamine analogues as 5-HT(1A) receptor antagonists” (Bioorg Med Chem Lett, 2007).
# How the values were obtained:
# [1] = target: T1, 5-hydroxytryptamine receptor 1A (Homo sapiens, UniProt P08908); assay: Displacement of [3H]DPAT from human 5HT1A receptor
# T1 sequence (P08908 whole entry): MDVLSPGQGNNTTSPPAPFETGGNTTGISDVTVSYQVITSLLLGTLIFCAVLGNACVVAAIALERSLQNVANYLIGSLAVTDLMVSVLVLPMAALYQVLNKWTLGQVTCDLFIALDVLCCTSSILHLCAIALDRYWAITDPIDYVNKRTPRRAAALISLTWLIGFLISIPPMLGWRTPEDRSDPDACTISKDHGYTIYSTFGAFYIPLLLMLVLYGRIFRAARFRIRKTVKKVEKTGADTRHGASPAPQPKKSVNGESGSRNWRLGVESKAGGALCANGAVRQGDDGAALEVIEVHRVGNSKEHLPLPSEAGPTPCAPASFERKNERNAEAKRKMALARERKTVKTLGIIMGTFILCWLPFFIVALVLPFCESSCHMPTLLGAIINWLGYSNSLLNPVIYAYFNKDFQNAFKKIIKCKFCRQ
# In short: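 Radioligand binding in vitro using cell lines expressing the human 5-HT1A receptor. Values are mean ± SEM of at least three determinations.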
# [2] = target: T1, 5-hydroxytryptamine receptor 1A; assay: Antagonist activity at human 5HT1A expressed in mouse LM(tK-) cells assessed as inhibition of 5-HT-stimulated [35S]GTP-gamma-S binding; assay type: functional, cell-based
# In short: (§1)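 [35S]GTPγS binding in mouse LM(tk−) cells expressing the human 5-HT1A receptor, with binding stimulated by 300 nM 5-HT. Ki was calculated from inhibition of that stimulation. Maximal inhibition was expressed as a percentage of the stimulation produced by a maximal 5-HT concentration. Where Ki could not be obtained, inhibition was read at the highest accurately testable compound concentration.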
# [3] = target: T2, 5-hydroxytryptamine receptor 1A (Homo sapiens) (UniProt P08908); assay: Antagonist activity at human 5HT1A expressed in mouse LM(tK-) cells assessed as maximal inhibition of 5-HT-stimulated [35S]GTPgammaS binding; assay type: functional, cell-based; set-up: scale not given: the % may be the effect or the level left
# T2 sequence (whole entry): T1 sequence (P08908 whole entry)
# [4] = target: T2, 5-hydroxytryptamine receptor 1A (Homo sapiens); assay: Antagonist activity at human 5HT1A expressed in mouse LM(tK-) cells assessed as inhibition of 5-HT-stimulated [35S]GTP-gamma-S binding at 10 uM; assay type: functional, cell-based; set-up: scale not given: the % may be the effect or the level left
# In short: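 Human 5-HT1A receptor expressed in mouse LM(tk-) cells. [35S]GTPγS binding was stimulated with 300 nM 5-HT, and inhibition was measured at a single compound concentration, the highest that could be accurately tested.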
# [5] = system: Rattus norvegicus; assay: Blockade of 8-OH-DPAT-induced increase in serum corticosterone level in Spargue-Dawley rat at 0.1 mg/kg, sc; assay type: functional; conditions: route subcutaneous
# In short: (§2)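 Male Sprague–Dawley rats received compound sc at 0.03–1.0 mg/kg, 15 min before 0.3 mg/kg sc 8-OH-DPAT. Rats were killed 1 h after the agonist. Serum corticosterone was measured with a 3H-corticosterone kit. Results are mean and standard error, n = 5 rats per group, with percent antagonism of the 8-OH-DPAT-induced rise.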
# [6] = system: Rattus norvegicus; assay: Blockade of 8-OH-DPAT-induced increase in serum corticosterone level in Spargue-Dawley rat at 0.3 mg/kg, sc; assay type: functional; conditions: route subcutaneous; in short: as §2
# [7] = system: Rattus norvegicus; assay: Blockade of 8-OH-DPAT-induced increase in serum corticosterone level in Spargue-Dawley rat at 0.03 mg/kg, sc; assay type: functional; conditions: route subcutaneous; in short: as §2
# [8] = system: Rattus norvegicus; assay: Blockade of 8-OH-DPAT-induced increase in serum corticosterone level in male Spargue-Dawley rat at 1.0 mg/kg, sc; assay type: functional; conditions: route subcutaneous; in short: as §2
# [9] = target: Beta-1 adrenergic receptor (Homo sapiens, UniProt P08588); assay: Binding affinity at human adrenergic beta-1 receptor
# Sequence of Beta-1 adrenergic receptor (P08588 whole entry): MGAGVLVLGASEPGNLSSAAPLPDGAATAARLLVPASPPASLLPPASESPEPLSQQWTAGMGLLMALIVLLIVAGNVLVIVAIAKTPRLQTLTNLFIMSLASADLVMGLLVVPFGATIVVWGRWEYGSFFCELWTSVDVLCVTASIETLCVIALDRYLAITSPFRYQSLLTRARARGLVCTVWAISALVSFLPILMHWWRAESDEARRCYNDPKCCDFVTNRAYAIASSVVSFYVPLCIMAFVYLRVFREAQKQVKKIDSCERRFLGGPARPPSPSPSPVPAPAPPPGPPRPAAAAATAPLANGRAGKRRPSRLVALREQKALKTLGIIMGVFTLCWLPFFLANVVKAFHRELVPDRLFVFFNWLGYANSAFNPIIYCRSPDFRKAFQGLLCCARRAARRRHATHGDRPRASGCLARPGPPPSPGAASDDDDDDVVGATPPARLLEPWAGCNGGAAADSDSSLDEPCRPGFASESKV
# [10] = target: Beta-2 adrenergic receptor (Homo sapiens, UniProt P07550); assay: Binding affinity at human adrenergic beta2 receptor
# Sequence of Beta-2 adrenergic receptor (P07550 whole entry): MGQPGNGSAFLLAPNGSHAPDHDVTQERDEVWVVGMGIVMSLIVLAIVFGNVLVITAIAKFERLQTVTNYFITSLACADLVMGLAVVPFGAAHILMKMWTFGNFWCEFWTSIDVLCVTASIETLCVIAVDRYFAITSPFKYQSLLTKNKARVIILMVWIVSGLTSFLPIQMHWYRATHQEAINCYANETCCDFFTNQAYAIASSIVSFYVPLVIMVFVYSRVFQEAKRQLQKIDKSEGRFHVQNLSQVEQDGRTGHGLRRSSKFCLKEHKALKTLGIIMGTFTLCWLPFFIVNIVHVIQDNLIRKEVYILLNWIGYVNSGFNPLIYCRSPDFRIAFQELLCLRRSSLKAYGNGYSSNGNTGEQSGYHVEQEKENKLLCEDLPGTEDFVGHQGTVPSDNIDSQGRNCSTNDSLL
# [11] = system: Rattus norvegicus; assay: Blockade of 8-OH-DPAT-induced increase in serum corticosterone level in sc dosed Spargue-Dawley rat; assay type: functional; in short: as §2
# [12] = target: T1, 5-hydroxytryptamine receptor 1A; assay: Antagonist activity at human 5HT1A expressed in mouse LM(tK-) cells assessed as 5-HT-stimulated [35S]GTPgammaS binding; assay type: functional, cell-based; in short: as §1
# [13] = target: T2, 5-hydroxytryptamine receptor 1A (Homo sapiens); assay: Antagonist activity at human 5HT1A expressed in mouse LM(tK-) cells assessed as maximal 5-HT-stimulated [35S]GTPgammaS binding relative to 5HT; assay type: functional, cell-based
Compound,Ki [1] [nM],Ki [2] [nM],Activity [3] [%],other results
OC(CNC12CC3CC(CC(C3)C1)C2)COc1ccc2[nH]ccc2c1 (configuration not stated),833,–,–,–
c1cc(OCCCNC2CCCC2)c2cc[nH]c2c1,94.3,233,24.8,–
C[C@](O)(CNC12CC3CC(CC(C3)C1)C2)COc1cccc2[nH]ccc12,868,–,–,–
OC(CNC12CC3CC(CC(C3)C1)C2)COc1cccc2[nH]ccc12 (configuration not stated),9.29,7.84,6.56,–
COC(CNC1CCCCC1)COc1cccc2[nH]ccc12 (configuration not stated),40.6,–,–,Activity [4]: 36.2%
OC(CNC1CCCC1)COc1cccc2[nH]ccc12 (configuration not stated),10.6,35.5,11.8,–
C[C@](O)(CNC1CCCCC1)COc1cccc2[nH]ccc12,1450,–,–,–
CC(C)NCC(O)COc1cccc2[nH]ccc12 (configuration not stated),–,–,9.76,–
COC(CNC12CC3CC(CC(C3)C1)C2)COc1cccc2[nH]ccc12 (configuration not stated),32,–,–,Activity [4]: 28.9%
O[C@@H](CNC1CCCCC1)COc1cccc2[nH]ccc12,1.33,6.68,7.52,Activity [5]: 26%; Activity [6]: 53%; Activity [7]: 13%; Activity [8]: 92%; Ki [9]: 2.37 nM; Ki [10]: 3.75 nM; ED50 [11]: 2.5 mg/kg
O[C@H](CNC12CC3CC(CC(C3)C1)C2)COc1cccc2[nH]ccc12,18.3,29.9,3.15,–
CCC(CC)NCC(O)COc1cccc2[nH]ccc12 (configuration not stated),28.6,49.8,4.74,–
OC(CCOc1cccc2[nH]ccc12)CNC1CCCCC1 (configuration not stated),872,–,–,–
c1cc(OCCCNC2CCCCC2)c2cc[nH]c2c1,78.4,–,–,Activity [4]: 31.3%
OC(CNC1CCCCC1)COc1cccc2[nH]ccc12 (configuration not stated),3.58,9.83,9.88,–
OC(CCNC1CCCCC1)COc1cccc2[nH]ccc12 (configuration not stated),125,–,–,EC50 [12]: 394 nM; Emax [13]: 45.6%
OC(CCOc1cccc2[nH]ccc12)CNC12CC3CC(CC(C3)C1)C2 (configuration not stated),551,–,–,–
OC(CNC1CCCCC1)COc1ccc2[nH]ccc2c1 (configuration not stated),> 3000,–,–,–
OC(CCNC12CC3CC(CC(C3)C1)C2)COc1cccc2[nH]ccc12 (configuration not stated),76.1,–,–,EC50 [12]: 854 nM; Emax [13]: 51.8%
O[C@@H](CNC1C2CC3CC(C2)CC1C3)COc1cccc2[nH]ccc12 (some centres not stated),11.2,24,8.75,–
OC(CNC1CCCCCC1)COc1cccc2[nH]ccc12 (configuration not stated),6.82,11.3,8.9,–
O[C@@H](CNC12CC3CC(CC(C3)C1)C2)COc1cccc2[nH]ccc12,3.89,4.65,6.38,Ki [9]: 7.92 nM; Ki [10]: 6.63 nM
CC(C)NCC(O)CCOc1cccc2[nH]ccc12 (configuration not stated),1770,–,–,–
O[C@H](CNC1CCCCC1)COc1cccc2[nH]ccc12,26.1,50.8,8.87,–
